Data taken from ChEMBL document CHEMBL2010768, “Optimization of Potent Inhibitors of P. falciparum Dihydroorotate Dehydrogenase for the Treatment of Malaria” (ACS Med Chem Lett, 2011).
Activity calls are given as the source filed them. The rule behind the calls is not given here.

Experiments:
Plasmodium falciparum [1] = assay: Antiplasmodial activity against Plasmodium falciparum 3D7 infected in […] after 72 hrs by SYBR green assay; format: functional, organism-based; settings: 3D7, 72 h
[2] = molecular target: Dihydroorotate dehydrogenase (quinone), mitochondrial (Homo sapiens, UniProt Q02127); assay: Inhibition of human DHODH after 20 mins by 2,6-dichloroindophenol-reduction based assay
Chain of Dihydroorotate dehydrogenase (quinone), mitochondrial (Q02127 whole entry): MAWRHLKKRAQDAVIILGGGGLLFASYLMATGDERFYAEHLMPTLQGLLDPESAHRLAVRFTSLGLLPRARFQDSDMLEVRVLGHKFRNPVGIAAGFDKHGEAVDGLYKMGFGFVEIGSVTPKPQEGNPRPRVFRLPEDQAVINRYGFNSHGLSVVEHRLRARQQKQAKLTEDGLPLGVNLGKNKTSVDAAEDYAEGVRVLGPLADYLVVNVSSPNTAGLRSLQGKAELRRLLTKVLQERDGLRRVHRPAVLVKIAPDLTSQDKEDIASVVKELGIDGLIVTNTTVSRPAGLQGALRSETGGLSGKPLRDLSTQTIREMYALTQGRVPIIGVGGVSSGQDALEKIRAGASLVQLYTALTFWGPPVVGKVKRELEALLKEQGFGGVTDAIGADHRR

Plasmodium falciparum [3] = assay: Antiplasmodial activity against Plasmodium falciparum Dd2 infected in […] after 72 hrs by SYBR green assay; format: functional, organism-based; settings: Dd2, 72 h
[4] = molecular target: T1, Dihydroorotate dehydrogenase (Plasmodium falciparum, UniProt Q54A96); assay: Inhibition of Plasmodium falciparum DHODH after 20 mins by 2,6-dichloroindophenol-reduction based assay
T1 sequence (Q54A96 whole entry): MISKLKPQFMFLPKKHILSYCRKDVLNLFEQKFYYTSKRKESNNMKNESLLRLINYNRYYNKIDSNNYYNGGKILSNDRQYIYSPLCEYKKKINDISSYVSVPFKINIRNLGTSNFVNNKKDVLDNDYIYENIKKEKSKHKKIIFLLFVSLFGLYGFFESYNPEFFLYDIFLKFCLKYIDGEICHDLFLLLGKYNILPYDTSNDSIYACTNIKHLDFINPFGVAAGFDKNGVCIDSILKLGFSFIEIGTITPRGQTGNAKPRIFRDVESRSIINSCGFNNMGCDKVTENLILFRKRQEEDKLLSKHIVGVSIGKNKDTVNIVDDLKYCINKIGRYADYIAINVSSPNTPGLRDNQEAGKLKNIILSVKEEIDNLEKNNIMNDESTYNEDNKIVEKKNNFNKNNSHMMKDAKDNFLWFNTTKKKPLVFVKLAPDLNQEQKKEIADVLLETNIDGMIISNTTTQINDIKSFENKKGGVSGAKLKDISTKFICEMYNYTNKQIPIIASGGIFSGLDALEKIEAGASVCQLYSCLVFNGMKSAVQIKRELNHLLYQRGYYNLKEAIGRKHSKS

[5] = Cytotoxicity against human RPTEC after 4 days by alamar blue assay; format: cell-based; settings: RPTEC cells, read-out: LC50
Cytochrome P450 2C9 = Cytochrome P450 2C9 (Homo sapiens, UniProt P11712); assay: Inhibition of human CYP2C9 using diclofenac as substrate after 10 mins by LC-MS/MS analysis; format: ADME; settings: human, 10 min
Chain of Cytochrome P450 2C9 (P11712 whole entry): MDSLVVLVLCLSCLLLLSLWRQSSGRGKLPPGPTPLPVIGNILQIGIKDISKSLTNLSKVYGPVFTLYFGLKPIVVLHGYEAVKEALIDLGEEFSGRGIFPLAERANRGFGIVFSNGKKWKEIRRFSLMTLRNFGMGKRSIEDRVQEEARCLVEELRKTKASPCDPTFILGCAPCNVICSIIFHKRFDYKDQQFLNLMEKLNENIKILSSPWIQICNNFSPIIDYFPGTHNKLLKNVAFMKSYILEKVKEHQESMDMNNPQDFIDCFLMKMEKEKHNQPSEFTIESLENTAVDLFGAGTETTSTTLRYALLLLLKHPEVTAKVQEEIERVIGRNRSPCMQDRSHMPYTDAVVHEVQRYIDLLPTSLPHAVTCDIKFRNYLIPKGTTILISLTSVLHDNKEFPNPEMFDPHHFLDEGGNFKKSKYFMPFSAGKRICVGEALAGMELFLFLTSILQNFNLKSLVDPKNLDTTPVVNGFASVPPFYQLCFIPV

[6] = Clearance in human liver microsomes by LC-MS/MS analysis; format: ADME, Microsome
In short: (§1)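 Liver microsome incubation. Predicted clearance is derived from a well-stirred model corrected for microsomal and protein binding.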

Cytochrome P450 2D6 = Cytochrome P450 2D6 (Homo sapiens, UniProt P10635); assay: Inhibition of human CYP2D6 using bufuralol as substrate after 10 mins by LC-MS/MS analysis; format: ADME; settings: human, 10 min
Chain of Cytochrome P450 2D6 (P10635 whole entry): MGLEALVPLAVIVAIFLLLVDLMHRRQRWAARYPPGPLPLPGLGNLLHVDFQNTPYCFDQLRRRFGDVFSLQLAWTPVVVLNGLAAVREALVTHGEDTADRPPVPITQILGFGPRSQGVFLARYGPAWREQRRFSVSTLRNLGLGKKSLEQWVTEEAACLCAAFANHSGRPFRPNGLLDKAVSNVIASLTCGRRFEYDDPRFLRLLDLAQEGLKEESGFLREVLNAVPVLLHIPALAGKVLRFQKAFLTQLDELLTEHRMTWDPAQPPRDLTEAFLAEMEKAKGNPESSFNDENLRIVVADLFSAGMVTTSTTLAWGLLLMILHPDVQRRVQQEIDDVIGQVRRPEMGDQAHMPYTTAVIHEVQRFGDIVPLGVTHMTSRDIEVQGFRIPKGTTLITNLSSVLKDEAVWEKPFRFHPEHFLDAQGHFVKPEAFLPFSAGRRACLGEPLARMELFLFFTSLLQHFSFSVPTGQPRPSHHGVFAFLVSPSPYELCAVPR

Cytochrome P450 3A4 = Cytochrome P450 3A4 (Homo sapiens, UniProt P08684); assay: Inhibition of human CYP3A4 using midazolam as substrate after 5 mins by LC-MS/MS analysis; format: ADME; settings: human, 5 min
Chain of Cytochrome P450 3A4 (P08684 whole entry): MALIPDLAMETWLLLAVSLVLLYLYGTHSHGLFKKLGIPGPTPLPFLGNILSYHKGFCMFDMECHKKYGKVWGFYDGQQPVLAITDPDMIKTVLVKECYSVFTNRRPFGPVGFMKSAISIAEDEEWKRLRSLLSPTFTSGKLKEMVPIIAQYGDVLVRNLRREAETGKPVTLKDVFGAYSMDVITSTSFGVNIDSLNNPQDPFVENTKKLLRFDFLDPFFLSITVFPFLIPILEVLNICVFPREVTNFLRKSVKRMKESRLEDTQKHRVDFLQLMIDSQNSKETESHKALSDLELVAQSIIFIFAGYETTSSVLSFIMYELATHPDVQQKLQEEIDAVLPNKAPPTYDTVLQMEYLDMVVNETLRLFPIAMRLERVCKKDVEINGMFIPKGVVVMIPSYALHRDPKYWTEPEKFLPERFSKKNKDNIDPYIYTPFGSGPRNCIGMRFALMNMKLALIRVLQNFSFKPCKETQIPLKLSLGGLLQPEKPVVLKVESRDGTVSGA

Cytochrome P450 2C19 = Cytochrome P450 2C19 (Homo sapiens, UniProt P33261); assay: Inhibition of human CYP2C19 using S-mephenytoin as substrate after 45 mins by LC-MS/MS analysis; format: ADME; settings: human, 0.75 h
Chain of Cytochrome P450 2C19 (P33261 whole entry): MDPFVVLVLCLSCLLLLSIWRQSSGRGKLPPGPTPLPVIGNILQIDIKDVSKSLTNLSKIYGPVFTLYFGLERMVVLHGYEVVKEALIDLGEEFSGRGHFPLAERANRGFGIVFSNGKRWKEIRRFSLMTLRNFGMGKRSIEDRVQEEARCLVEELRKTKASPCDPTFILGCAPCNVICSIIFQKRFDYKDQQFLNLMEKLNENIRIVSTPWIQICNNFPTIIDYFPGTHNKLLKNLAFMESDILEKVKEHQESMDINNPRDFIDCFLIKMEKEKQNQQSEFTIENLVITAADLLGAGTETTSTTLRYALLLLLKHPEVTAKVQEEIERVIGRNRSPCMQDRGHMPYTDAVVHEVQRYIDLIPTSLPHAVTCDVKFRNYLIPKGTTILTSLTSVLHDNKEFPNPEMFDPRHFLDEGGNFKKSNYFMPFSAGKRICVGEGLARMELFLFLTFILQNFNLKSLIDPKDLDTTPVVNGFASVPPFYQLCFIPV

Plasmodium vivax = assay: Inhibition of Plasmodium vivax DHODH after 20 mins by 2,6-dichloroindophenol-reduction based assay
Cytochrome P450 1A2 = molecular target: T2, Cytochrome P450 1A2 (Homo sapiens, UniProt P05177); assay: Inhibition of human CYP1A2 using phenacetin as substrate after 10 mins by LC-MS/MS analysis; format: ADME; settings: human, 10 min
T2 sequence (P05177 whole entry): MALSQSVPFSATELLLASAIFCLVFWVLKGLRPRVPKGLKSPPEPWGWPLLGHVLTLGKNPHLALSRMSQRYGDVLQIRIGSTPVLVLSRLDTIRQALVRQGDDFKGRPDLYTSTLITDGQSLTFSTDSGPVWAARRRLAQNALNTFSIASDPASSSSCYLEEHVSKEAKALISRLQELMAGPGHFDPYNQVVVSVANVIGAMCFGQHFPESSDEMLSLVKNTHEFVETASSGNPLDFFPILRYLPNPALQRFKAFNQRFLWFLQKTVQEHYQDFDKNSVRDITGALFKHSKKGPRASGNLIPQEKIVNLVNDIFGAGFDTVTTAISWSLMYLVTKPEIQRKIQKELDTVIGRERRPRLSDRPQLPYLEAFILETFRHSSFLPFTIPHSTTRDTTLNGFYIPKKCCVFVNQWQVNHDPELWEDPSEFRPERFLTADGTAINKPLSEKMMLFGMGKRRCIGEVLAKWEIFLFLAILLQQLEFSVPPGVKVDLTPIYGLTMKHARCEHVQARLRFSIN

Plasmodium berghei = assay: Inhibition of Plasmodium berghei DHODH after 20 mins by 2,6-dichloroindophenol-reduction based assay
[7] = Clearance in mouse liver microsomes by LC-MS/MS analysis; format: ADME, Microsome; in short: as §1
[8] = molecular target: Voltage-gated inwardly rectifying potassium channel KCNH2 (Homo sapiens, UniProt Q12809); assay: Inhibition of human ERG expressed in CHOK1 cells by whole cell voltage clamp assay; format: cell-based, CHO-K1; settings: human, cho-k1
Chain of Voltage-gated inwardly rectifying potassium channel KCNH2 (Q12809 whole entry): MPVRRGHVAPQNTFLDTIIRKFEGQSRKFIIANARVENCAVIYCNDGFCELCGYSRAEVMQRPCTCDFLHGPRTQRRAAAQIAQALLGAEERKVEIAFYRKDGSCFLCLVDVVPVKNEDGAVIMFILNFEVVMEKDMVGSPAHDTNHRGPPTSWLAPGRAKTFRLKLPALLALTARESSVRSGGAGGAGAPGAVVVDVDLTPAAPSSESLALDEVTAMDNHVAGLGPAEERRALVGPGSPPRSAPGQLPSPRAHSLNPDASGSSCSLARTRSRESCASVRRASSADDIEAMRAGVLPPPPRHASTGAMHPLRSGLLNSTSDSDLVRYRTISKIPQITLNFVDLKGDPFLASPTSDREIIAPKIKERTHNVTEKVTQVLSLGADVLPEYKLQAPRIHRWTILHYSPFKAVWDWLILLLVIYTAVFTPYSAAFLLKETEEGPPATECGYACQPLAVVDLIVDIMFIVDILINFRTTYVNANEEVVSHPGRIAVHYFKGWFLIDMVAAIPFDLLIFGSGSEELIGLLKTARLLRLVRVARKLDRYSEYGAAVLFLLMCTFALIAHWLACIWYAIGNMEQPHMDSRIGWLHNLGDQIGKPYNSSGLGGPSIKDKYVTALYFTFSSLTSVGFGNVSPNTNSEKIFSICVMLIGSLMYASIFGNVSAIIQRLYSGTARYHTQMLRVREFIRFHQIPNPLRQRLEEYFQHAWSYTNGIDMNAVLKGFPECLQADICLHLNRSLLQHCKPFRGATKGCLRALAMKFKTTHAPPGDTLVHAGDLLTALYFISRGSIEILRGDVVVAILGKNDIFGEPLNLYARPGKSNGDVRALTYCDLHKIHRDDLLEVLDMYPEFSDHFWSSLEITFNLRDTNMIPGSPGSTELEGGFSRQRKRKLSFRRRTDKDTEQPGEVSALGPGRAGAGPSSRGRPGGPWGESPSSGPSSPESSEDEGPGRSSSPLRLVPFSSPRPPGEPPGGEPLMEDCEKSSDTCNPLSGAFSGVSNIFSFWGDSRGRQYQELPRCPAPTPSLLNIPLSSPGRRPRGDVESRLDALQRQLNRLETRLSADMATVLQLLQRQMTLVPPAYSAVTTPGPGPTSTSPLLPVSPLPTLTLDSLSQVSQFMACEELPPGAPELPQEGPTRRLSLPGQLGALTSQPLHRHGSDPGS

Row | Compound | IC50 (Plasmodium falciparum [1]) [nM] | IC50 [2] [nM] | IC50 (Plasmodium falciparum [3]) [nM] | IC50 [4] [nM] | CC50 at 96 h [5] [nM] | inhibition (INH) (Cytochrome P450 2C9) | CLhep predicted [6] [mL/min/kg] | inhibition (INH) (Cytochrome P450 2D6) | inhibition (INH) (Cytochrome P450 3A4) | inhibition (INH) (Cytochrome P450 2C19) | inhibition (Plasmodium vivax) | inhibition (INH) (Cytochrome P450 1A2) | inhibition (Plasmodium berghei) | CLhep predicted [7] [mL/min/kg] | inhibition (INH) [8]
1 | O=C(NC1CC1)c1ccc(-n2c(C(F)(F)F)nc3ccccc32)s1 | 830 | > 30000 | 1710 | 570 | > 62000 |  |  |  |  |  |  |  |  |  | 
2 | COc1cccc2c1nc(C)n2-c1ccc(C(=O)NC2CC2)s1 | 49 |  | 109 | 162 |  | Not Active | 4 | Not Active | Not Active | Not Active | Active | Not Active | Active | > 72 | Not Active
